Experimental findings from ChEMBL document CHEMBL5244249, “Discovery of tofacitinib derivatives as orally active antitumor agents based on the scaffold hybridization strategy” (Eur J Med Chem, 2020) are described below.

Series [1] has as its system MGC-803. Briefly: Antiproliferative activity against human MGC-803 cells assessed as inhibition of cell growth incubated for 72 hrs by MTT assay. Type of series: functional, cell-based. Particulars: MGC-803, 72 h. The method in brief:
(§1)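 Antiproliferative screen in gastric cancer lines MGC-803, HGC-27 and BGC-823 by MTT assay; IC50 reported as mean ± SD.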

The test system of series [2] is PC-9. Briefly: Antiproliferative activity against human PC-9 cells assessed as inhibition of cell growth incubated for 72 hrs by MTT assay. Conditions: PC-9, 72 h. In kind it is functional, cell-based.
Series [3] in a line: Cytotoxicity against human GES1 cells assessed as inhibition of cell growth incubated for 72 hrs by MTT assay. In kind it is toxicity, cell-based.
Series [4] relates to MCF7. Briefly: Antiproliferative activity against human MCF7 cells assessed as inhibition of cell growth incubated for 72 hrs by MTT assay. Type of series: functional, cell-based. Particulars: MCF7, 72 h. Background: Tetrazolium assays rely on reduction of a dye to a coloured formazan, in cell work by metabolically active cells.
Series [5] relates to NCI-H1975. The experiment in a line: Antiproliferative activity against human NCI-H1975 cells assessed as inhibition of cell growth incubated for 72 hrs by MTT assay. In kind it is functional, cell-based. Particulars: NCI-H1975, 72 h.
In series [6] the test system is HGC-27. Briefly: Antiproliferative activity against human HGC-27 cells assessed as inhibition of cell growth incubated for 72 hrs by MTT assay. Type of series: functional, cell-based. Particulars: HGC-27, 72 h. The method in brief: as §1
The subject of series [7] is BGC-823. Briefly: Antiproliferative activity against human BGC-823 cells assessed as inhibition of cell growth incubated for 72 hrs by MTT assay. Type of series: functional, cell-based. Conditions: BGC-823, 72 h. The method in brief: as §1

Broadly, the IC50 is the midpoint of a concentration-inhibition curve. As to `O=c1[nH]cc(F)c(=O)[nH]1` [FLUOROURACIL], the IC50 in series [1] worked out at 3.79 µM; in series [2], 3.25 µM; in series [4], 4.76 µM; in series [5], 2.67 µM; in series [6], 5.75 µM; in series [7], 5.89 µM. Also, the IC50 at 72 h in series [3] was found to be 2.37 µM.
For the compound `C[C@@H]1CCN(C(=O)CC#N)C[C@@H]1N(C)c1ncnc2[nH]ccc12` [TOFACITINIB], the IC50 in series [1], in series [2], in series [4] and in series [5] was more than 100 µM in each case.
For the compound `Cc1cc(N2CC[C@@H](C)[C@@H](N(C)c3ncnc4[nH]ccc34)C2)n2nc(SCc3ccc(F)cc3)nc2n1`, the IC50 in series [1] amounted to 11.9 µM; in series [6], 26 µM; in series [7] it was 44.3 µM. Further, the IC50 at 72 h in series [3] worked out at 12.3 µM.
In the case of `Cc1cc(N2CC[C@@H](C)[C@@H](N(C)c3ncnc4[nH]ccc34)C2)n2nc(SCc3ccccc3Br)nc2n1`, the IC50 in series [1] worked out at 27 µM; in series [6], 21.3 µM; in series [7], 81.1 µM. The concentration for half-maximal inhibition (IC50) at 72 h in series [3] is more than 100 µM.
In the same order, the values of `Cc1ccc(CSc2nc3nc(C)cc(N4CC[C@@H](C)[C@@H](N(C)c5ncnc6[nH]ccc56)C4)n3n2)cc1` are 5.86 µM, 15.2 µM, 69.5 µM and 82.5 µM.
In the same order, the values of `CCCCCc1c(C)nc2nc(SCc3ccc(Cl)cc3)nn2c1N1CC[C@@H](C)[C@@H](N(C)c2ncnc3[nH]ccc23)C1` are more than 100 µM, more than 100 µM, 32.3 µM and more than 100 µM.
In the same order, the values of `Cc1cc(N2CC[C@@H](C)[C@@H](N(C)c3ncnc4[nH]ccc34)C2)n2nc(SCC3CCCCC3)nc2n1` are 9.17 µM, 11.5 µM, 16.3 µM and 98.2 µM.
For `Cc1cc(N2CC[C@@H](C)[C@@H](N(C)c3ncnc4[nH]ccc34)C2)n2nc(SCCCc3ccccc3)nc2n1`, the IC50 in series [1], in series [6] and in series [7] was more than 100 µM each time. In addition, the IC50 at 72 h in series [3] is more than 100 µM.
Take `C#CCSc1nc2nc(C)cc(N3CC[C@@H](C)[C@@H](N(C)c4ncnc5[nH]ccc45)C3)n2n1`: the IC50 came to 18.1 µM in series [1], 35.1 µM in series [6] and 62.1 µM in series [7]. Further, the IC50 at 72 h in series [3] is more than 100 µM.
The matching figures for `Cc1cc(N2CC[C@@H](C)[C@@H](N(C)c3ncnc4[nH]ccc34)C2)n2nc(SCc3nc4ccccc4[nH]3)nc2n1`: 21.2 µM, more than 100 µM, more than 100 µM and 40.2 µM.
In the same order, the values of `Cc1cc(N2CC[C@@H](C)[C@@H](N(C)c3ncnc4[nH]ccc34)C2)n2nc(SCc3csc4ccc(Cl)cc34)nc2n1` are more than 100 µM, more than 100 µM, more than 100 µM and more than 100 µM.
In the same order, the values of `Cc1nc2nc(SCc3ccc(Cl)cc3)nn2c(N2CC[C@@H](C)[C@@H](N(C)c3ncnc4[nH]ccc34)C2)c1C` are 90.5 µM, more than 100 µM, more than 100 µM and 99.2 µM.
In the case of `Cc1cc(N2CC[C@@H](C)[C@@H](N(C)c3ncnc4[nH]ccc34)C2)n2nc(SCc3ccc([N+](=O)[O-])cc3)nc2n1`, the IC50 in series [1] was determined as 26.9 µM; in series [6], 29.4 µM; in series [7], 59.6 µM. In addition, the half-inhibitory concentration (IC50) at 72 h in series [3] is 36.6 µM.
The matching figures for `Cc1cc(N2CC[C@@H](C)[C@@H](N(C)c3ncnc4[nH]ccc34)C2)n2nc(SCc3cc(=O)oc4c3ccc3ccccc34)nc2n1`: more than 100 µM, more than 100 µM, more than 100 µM and more than 100 µM.
In the same order, the values of `Cc1cc(N2CC[C@@H](C)[C@@H](N(C)c3ncnc4[nH]ccc34)C2)n2nc(SCc3ccc(F)c(Cl)c3)nc2n1` are 52 µM, more than 100 µM, 98.9 µM and more than 100 µM.
On to `Cc1cc(N2CC[C@@H](C)[C@@H](N(C)c3ncnc4[nH]ccc34)C2)n2ncnc2n1`, for which the IC50 in series [1] amounted to 4.35 µM; in series [2], 20.9 µM; in series [4], 33.8 µM; in series [5], 22.2 µM; in series [6] it was 11.3 µM; in series [7] it was 67.4 µM. The IC50 at 72 h in series [3] was determined as 57.9 µM.
Take `C=CCSc1nc2nc(C)cc(N3CC[C@@H](C)[C@@H](N(C)c4ncnc5[nH]ccc45)C3)n2n1`: the IC50 was found to be 32.5 µM in series [1], 35.2 µM in series [6] and 40.9 µM in series [7]. Besides, the IC50 at 72 h in series [3] is more than 100 µM.
For the compound `Cc1cc(N2CC[C@@H](C)[C@@H](N(C)c3ncnc4[nH]ccc34)C2)n2nc(SCc3ccccc3)nc2n1`, the half-inhibitory concentration (IC50) in series [1] amounted to 5.87 µM; in series [6] it was 13.9 µM; in series [7], 14.3 µM. The IC50 at 72 h in series [3] came out at 67.2 µM.
The matching figures for `Cc1cc(N2CC[C@@H](C)[C@@H](N(C)c3ncnc4[nH]ccc34)C2)n2nc(SCc3ccc(Br)cc3)nc2n1`: 4.02 µM, 19.5 µM, 28 µM and 55.6 µM.
The matching figures for `CCCSc1nc2nc(C)cc(N3CC[C@@H](C)[C@@H](N(C)c4ncnc5[nH]ccc45)C3)n2n1`: 15.5 µM, 20.9 µM, 51.2 µM and 67.1 µM.
In the same order, the values of `C[C@@H]1CCN(c2cc(-c3ccccc3)nc3ncnn23)C[C@@H]1N(C)c1ncnc2[nH]ccc12` are 84.9 µM, more than 100 µM, more than 100 µM and more than 100 µM.
In the case of `Cc1cc(N2CC[C@@H](C)[C@@H](N(C)c3ncnc4[nH]ccc34)C2)n2nc(SCCc3ccccc3)nc2n1`, the IC50 came to 6.19 µM in series [1], 11.8 µM in series [6] and 28 µM in series [7]. In series [3], the IC50 at 72 h is 66.2 µM.
Take `Cc1cc(N2CC[C@@H](C)[C@@H](N(C)c3ncnc4[nH]ccc34)C2)n2nc(SCC3CC3)nc2n1`: the values for the half-maximal inhibitory concentration (IC50) in series [1], in series [6] and in series [7] were 9.54 µM, 21.4 µM and 36.5 µM, respectively. Moreover, the IC50 at 72 h in series [3] was 27.9 µM.
In the same order, the values of `COc1ccc(CSc2nc3nc(C)cc(N4CC[C@@H](C)[C@@H](N(C)c5ncnc6[nH]ccc56)C4)n3n2)cc1` are 15.2 µM, 18.2 µM, 69.9 µM and more than 100 µM.
The matching figures for `Cc1cc(N2CC[C@@H](C)[C@@H](N(C)c3ncnc4[nH]ccc34)C2)n2nc(SCc3ccc(Cl)cc3)nc2n1`: 16 µM, 18.4 µM, 26.3 µM and more than 100 µM.
The matching figures for `Cc1cc(N2CC[C@@H](C)[C@@H](N(C)c3ncnc4[nH]ccc34)C2)n2nc(SCc3cc(Cl)ccc3Cl)nc2n1`: 9.85 µM, 19.2 µM, 18.9 µM and 87.5 µM.
With `CCc1cc(N2CC[C@@H](C)[C@@H](N(C)c3ncnc4[nH]ccc34)C2)n2ncnc2n1`, the values for the IC50 in series [1], in series [6] and in series [7] were 80.2 µM, more than 100 µM and 82.2 µM, respectively. For the same compound, the IC50 at 72 h in series [3] is more than 100 µM.
For `C[C@@H]1CCN(c2c3c(nc4ncnn24)CCC3)C[C@@H]1N(C)c1ncnc2[nH]ccc12`, the IC50 is 55.9 µM in series [1], 50.5 µM in series [6] and more than 100 µM in series [7]. Moreover, the IC50 at 72 h in series [3] was more than 100 µM.
